The values that follow come from ChEMBL document CHEMBL5649170, “Sustained microglial depletion with CSF1R inhibitor impairs parenchymal plaque development in an Alzheimer's disease model” (Nat Commun, 2019).

SMILES strings stand for the structures. Activity calls are given as the source filed them. The calls are words filed in the database; no cut-off is given here. Bounds are passed on as bounds.

As a reminder, the IC50 is the concentration that inhibits the measured activity by half. Read a high IC50 as lower potency. What is called bioavailability is dose-corrected exposure relative to a reference, in per cent.

Data set [1] in a line: Drug concentration in 5XFAD mouse brain at 75 ppm administered as rodent chow starting from 1.5 months and measured after 5 months. The format is ADME, tissue-based. The settings on record: route po, time 3.5 months, read-out: Ct. In outline:
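WT or 5xFAD mice were fed PLX3397 in AIN-76A chow at 600 ppm or 75 ppm from 1.5 to 5 months of age. Terminal brain and plasma drug concentrations were determined at study end.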

A short description of data set [2]: Toxicity in wildtype mouse assessed as time to locate platform at 1200 ppm administered as rodent chow for 10 to 24 weeks by Morris water maze test (reference value: 3.195 to 56.218 sec). Particulars: in vivo, po, time 10-24 weeks.
The test system of data set [3] is Mus musculus. In words: Antialzheimer activity in wildtype mouse assessed as number of Iba positive cells per FOV in somatosensory cortex at 1200 ppm administered as rodent chow starting from 1.5 months and measured after 7 months (reference value: 371 to 472). The format is functional. The settings on record: route po, time 5.5 months, 4015 h.
For data set [4], the target named is Tyrosine-protein kinase Lck (Homo sapiens, UniProt P06239). In words: Inhibition of LCK (unknown origin).
Sequence of Tyrosine-protein kinase Lck (P06239 whole entry): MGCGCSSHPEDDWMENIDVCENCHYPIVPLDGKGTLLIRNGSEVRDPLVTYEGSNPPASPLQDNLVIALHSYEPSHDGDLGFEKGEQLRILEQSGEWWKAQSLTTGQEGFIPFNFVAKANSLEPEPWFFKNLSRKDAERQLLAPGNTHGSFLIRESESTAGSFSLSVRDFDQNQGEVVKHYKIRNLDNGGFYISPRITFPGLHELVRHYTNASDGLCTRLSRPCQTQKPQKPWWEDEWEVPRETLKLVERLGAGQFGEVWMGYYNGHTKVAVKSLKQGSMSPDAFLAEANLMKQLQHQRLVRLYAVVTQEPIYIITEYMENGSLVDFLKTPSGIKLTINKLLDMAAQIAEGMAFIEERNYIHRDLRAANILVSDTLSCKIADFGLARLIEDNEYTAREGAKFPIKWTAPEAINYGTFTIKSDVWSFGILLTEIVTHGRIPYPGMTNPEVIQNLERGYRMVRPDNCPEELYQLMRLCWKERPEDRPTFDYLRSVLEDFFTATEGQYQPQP
Data set [5] deals with Mus musculus. Briefly: Induction of cerebral amyloid angiopathy in […] mouse at 1200 ppm administered as rodent chow for 24 weeks by immunolabeling based confocal microscopic analysis. Format: functional, organism-based. Particulars: route po.
Data set [6] relates to Mus musculus. In words: Antialzheimer activity in 5XFAD mouse assessed as reduction in plaque formation by measuring average plaque volume in somatosensory cortex at 1200 ppm administered as rodent chow starting from 1.5 months and measured after 4 months by immunolabeling based confocal microscopic analysis. Format: functional. The settings on record: route po, time 2.5 months, 1825 h.

Data set [7] concerns the target T1, Macrophage colony-stimulating factor 1 receptor (Mus musculus) (UniProt P09581).
T1 sequence (whole entry): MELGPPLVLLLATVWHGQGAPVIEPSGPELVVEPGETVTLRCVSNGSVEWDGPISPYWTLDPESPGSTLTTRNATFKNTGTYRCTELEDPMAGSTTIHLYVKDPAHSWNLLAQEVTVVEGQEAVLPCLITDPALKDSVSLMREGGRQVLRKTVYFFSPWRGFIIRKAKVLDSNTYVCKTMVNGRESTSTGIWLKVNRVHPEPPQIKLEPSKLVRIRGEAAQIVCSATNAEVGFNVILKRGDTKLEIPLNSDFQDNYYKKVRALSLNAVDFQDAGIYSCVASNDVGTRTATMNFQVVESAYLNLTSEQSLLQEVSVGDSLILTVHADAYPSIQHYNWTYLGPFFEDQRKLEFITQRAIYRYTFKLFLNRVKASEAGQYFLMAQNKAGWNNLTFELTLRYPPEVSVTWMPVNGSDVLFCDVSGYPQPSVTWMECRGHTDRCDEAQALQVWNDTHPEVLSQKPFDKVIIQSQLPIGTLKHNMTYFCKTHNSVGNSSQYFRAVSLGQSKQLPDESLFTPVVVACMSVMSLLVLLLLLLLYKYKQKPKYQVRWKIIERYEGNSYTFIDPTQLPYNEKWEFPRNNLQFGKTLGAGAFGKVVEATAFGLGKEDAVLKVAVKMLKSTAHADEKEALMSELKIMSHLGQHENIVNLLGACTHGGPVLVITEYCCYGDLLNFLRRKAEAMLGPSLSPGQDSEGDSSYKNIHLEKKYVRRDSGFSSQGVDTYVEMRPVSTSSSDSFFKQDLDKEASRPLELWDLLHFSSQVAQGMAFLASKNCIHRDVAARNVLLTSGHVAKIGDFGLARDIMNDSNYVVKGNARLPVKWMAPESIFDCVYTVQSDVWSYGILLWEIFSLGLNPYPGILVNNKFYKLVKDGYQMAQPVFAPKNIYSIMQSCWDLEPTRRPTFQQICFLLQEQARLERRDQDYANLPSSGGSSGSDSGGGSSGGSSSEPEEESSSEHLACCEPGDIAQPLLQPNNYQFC
In words: In vivo inhibition of CSF1R in wildtype mouse assessed as iron reactivity by measuring hemosiderin intensity of prussian blue staining in […] cortex at 1200 ppm administered as rodent chow starting from 1.5 months and measured after 4 months by confocal microscopic analysis (reference value: 0.362 to 5.194 a.u.). Format: functional. The settings on record: route po, time 2.5 months. In a few lines: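 Wild-type or 5xFAD mice fed PLX5622 (1200 ppm) in AIN-76A chow from 1.5 months of age, examined in 4- and 7-month-old cohorts. Brain sections stained with a Prussian blue kit per kit instructions to detect iron deposits (microbleeds).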

Data set [8] is described as follows: Oral bioavailability in male rat at 45 mg/kg administered as single via gavage. Format: ADME, organism-based. Particulars: in vivo.
Data set [9] concerns Mus musculus. In words: Antialzheimer activity in 5XFAD mouse assessed as amyloidbeta42 level in detergent soluble cortex fraction measured per microgram protein at 1200 ppm administered as rodent chow starting from 1.5 months and measured after 7 months by ELISA (reference value: 0 to 0.239 pg). The format is functional. Particulars: route po, time 5.5 months, 4015 h. In a few lines: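 PLX5622 at 1200 ppm in chow given to 5xFAD mice from 1.5 months to 4 or 7 months of age; cortex and thalamus homogenized in TPER (detergent-soluble), pellets re-homogenized in 70% formic acid and spun 100,000 g, 1 h, 4 °C (insoluble); protein by Bradford/Lowry; Aβ species measured by Meso Scale electrochemiluminescence immunoassay, normalized to protein; n = 7–8 per group at 7 months.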
(In an ELISA, binding on a coated surface is turned into a signal by an enzyme label.)

Data set [10] can be described thus: Effect on Clec7a gene expression in wild type mouse cortex at 1200 ppm administered as rodent chow starting from 1.5 months and measured after 7 months by RNA-Seq analysis (reference value: 0 to 0.413 RPKM). Particulars: route po, time 5.5 months, 4015 h. The format is functional. In a few lines: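 WT and 5xFAD mice were treated with 1200 ppm PLX5622 chow or control chow from 1.5 to 7 months of age. Brains were microdissected into cortex, hippocampus and thalamus, and RNA was extracted from tissue powder. Whole-transcriptome RNA-Seq libraries were sequenced, with n = 4 per group per region (48 samples).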

The target in data set [11] is Testis-specific serine/threonine-protein kinase 1 (Homo sapiens, UniProt Q9BXA7). In words: Inhibition of STK22D (unknown origin).
Sequence of Testis-specific serine/threonine-protein kinase 1 (Q9BXA7 whole entry): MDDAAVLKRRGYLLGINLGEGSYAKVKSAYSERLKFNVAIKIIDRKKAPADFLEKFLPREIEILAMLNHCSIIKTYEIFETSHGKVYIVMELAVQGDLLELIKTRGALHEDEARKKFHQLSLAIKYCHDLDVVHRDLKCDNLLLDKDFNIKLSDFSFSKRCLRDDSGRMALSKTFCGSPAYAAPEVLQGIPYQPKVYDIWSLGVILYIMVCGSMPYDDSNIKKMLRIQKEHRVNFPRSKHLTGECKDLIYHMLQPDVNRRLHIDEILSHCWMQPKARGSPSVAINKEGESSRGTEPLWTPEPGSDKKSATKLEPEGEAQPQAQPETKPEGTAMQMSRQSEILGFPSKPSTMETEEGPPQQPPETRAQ
Data set [12] can be described thus: Effect on Hexb gene expression in 5XFAD mouse cortex at 1200 ppm administered as rodent chow starting from 1.5 months and measured after 7 months by RNA-Seq analysis (reference value: 70.260 to 103.252 RPKM). The format is functional. The settings on record: route po, time 5.5 months, 4015 h.
A short description of data set [13]: Effect on Spi1 gene expression in wild type mouse hippocampus at 1200 ppm administered as rodent chow starting from 1.5 months and measured after 7 months by RNA-Seq analysis (reference value: 1.111 to 1.682 RPKM). The format is functional. Particulars: route po, time 5.5 months, 4015 h.
Data set [14] can be described thus: Effect on Cst7 gene expression in wild type mouse thalamus at 1200 ppm administered as rodent chow starting from 1.5 months and measured after 7 months by RNA-Seq analysis (reference value: 0 to 1.803 RPKM). The format is functional. Particulars: route po, time 5.5 months, 4015 h.
The nature of data set [15]: Ratio of drug concentration in brain to plasma in mouse at 300 ppm administered as rodent chow for 14 days. The format is ADME, cell-free. Particulars: route po, time 14 day, read-out: BPR.
Data set [16] addresses Inhibitor of nuclear factor kappa-B kinase subunit beta (Homo sapiens, UniProt O14920). In words: Inhibition of IKBKB (unknown origin).
Data set [17] has as its target Serine/threonine-protein kinase Nek1 (Homo sapiens, UniProt Q96PY6). In words: Inhibition of NEK1 (unknown origin).
A short description of data set [18]: Toxicity in wildtype mouse assessed as number of closed arm entries at 1200 ppm administered as rodent chow for 10 to 24 weeks by Elevated plus maze test (reference value: 11 to 33). The settings on record: in vivo, po, time 10-24 weeks.

Sequence of Serine/threonine-protein kinase Nek1 (Q96PY6 whole entry): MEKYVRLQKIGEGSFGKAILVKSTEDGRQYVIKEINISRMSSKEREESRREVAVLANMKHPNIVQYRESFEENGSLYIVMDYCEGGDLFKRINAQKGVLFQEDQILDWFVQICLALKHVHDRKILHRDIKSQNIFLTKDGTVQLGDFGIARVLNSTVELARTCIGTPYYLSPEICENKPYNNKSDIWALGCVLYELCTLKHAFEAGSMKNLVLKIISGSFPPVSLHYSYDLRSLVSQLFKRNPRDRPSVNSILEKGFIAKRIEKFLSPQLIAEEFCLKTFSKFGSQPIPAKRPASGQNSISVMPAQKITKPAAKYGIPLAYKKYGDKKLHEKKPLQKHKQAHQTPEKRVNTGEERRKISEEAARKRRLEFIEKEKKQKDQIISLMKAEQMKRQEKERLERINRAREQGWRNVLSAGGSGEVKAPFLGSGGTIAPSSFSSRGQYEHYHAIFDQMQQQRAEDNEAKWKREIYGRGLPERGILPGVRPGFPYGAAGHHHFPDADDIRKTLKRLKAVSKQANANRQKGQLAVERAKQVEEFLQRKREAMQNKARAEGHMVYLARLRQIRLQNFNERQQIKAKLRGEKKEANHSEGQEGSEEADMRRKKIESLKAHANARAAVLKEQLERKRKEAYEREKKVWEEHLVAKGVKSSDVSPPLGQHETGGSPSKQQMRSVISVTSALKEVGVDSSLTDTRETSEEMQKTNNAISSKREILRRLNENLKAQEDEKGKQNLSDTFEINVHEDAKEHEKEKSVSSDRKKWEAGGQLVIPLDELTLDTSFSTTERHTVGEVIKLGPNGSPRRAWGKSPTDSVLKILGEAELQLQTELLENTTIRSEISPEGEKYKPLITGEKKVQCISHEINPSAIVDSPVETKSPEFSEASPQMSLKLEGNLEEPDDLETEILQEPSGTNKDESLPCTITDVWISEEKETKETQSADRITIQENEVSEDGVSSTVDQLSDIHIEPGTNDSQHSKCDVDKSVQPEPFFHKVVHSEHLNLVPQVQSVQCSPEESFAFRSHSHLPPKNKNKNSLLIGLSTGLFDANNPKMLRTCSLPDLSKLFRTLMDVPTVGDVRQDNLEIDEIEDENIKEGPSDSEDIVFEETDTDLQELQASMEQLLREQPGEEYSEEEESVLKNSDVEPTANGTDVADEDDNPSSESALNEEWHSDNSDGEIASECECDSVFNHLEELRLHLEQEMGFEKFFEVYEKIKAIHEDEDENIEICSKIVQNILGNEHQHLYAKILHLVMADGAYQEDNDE
Sequence of Inhibitor of nuclear factor kappa-B kinase subunit beta (O14920 whole entry): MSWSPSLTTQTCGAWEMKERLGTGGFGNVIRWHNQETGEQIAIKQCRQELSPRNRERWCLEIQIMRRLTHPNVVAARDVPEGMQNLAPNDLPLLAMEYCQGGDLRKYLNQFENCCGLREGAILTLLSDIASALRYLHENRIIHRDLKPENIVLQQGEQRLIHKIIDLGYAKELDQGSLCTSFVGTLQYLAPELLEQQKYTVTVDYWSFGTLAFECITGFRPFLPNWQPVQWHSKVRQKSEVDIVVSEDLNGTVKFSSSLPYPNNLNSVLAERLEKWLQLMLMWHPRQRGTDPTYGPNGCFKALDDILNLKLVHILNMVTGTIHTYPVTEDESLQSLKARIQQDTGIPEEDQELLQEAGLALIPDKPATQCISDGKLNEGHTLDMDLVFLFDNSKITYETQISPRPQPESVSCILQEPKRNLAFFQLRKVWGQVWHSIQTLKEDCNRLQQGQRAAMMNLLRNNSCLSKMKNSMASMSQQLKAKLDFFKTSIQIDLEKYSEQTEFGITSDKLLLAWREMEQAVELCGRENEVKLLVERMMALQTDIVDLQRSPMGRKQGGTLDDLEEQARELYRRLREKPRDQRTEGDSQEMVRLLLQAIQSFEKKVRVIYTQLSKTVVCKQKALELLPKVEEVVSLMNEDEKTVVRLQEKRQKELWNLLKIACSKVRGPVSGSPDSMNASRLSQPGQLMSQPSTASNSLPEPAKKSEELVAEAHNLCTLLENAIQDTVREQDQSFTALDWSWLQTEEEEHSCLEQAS

In the case of `FC(F)(F)c1ccc(CNc2ccc(Cc3c[nH]c4ncc(Cl)cc34)cn2)cn1` [PEXIDARTINIB], the concentration at 2555 h in [1] worked out at 600 nM.
Take `COc1ncc(F)cc1CNc1ccc(Cc2c[nH]c3ncc(C)cc23)c(F)n1` [PLX-5622]: the Time in data set [2] is recorded as 6.755 s. In addition, the Activity in the data set with Mus musculus [3] was 1; in the data set with Mus musculus [6], 1533.351 um3; in the data set on Mus musculus [9], 0 pg; in [10] it was 0 RPKM; in [12], 11.641 RPKM; in data set [13] it was 0.055 RPKM. Further, the Activity in data set [14] is 0 RPKM; in data set [18] it was 14. Moreover, the IC50 in data set [4], in [11], in data set [16] and in [17] was over 1 µM each time. The outcome in the data set with Mus musculus [5] was inactive. In addition, in data set [7], the Flu intensity was 0.1 a.u. The molecule also yielded a bioavailability in data set [8] of 95%. For the same molecule, in data set [15], the Kp at 336 h amounted to 0.22.
